# According to ChEMBL document CHEMBL1944511, “Bakuchiol derivatives as novel and potent cytotoxic agents: a report” (Eur J Med Chem, 2012):
# Experiments:
# Assay type in all cases: functional
# [1] = system: THP-1; assay: Growth inhibition of human THP1 cells at 50 uM after 48 hrs by sulpharhodamine B assay; settings: THP-1, 48 h, read-out: GI
# Method in brief: (§1)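 Cells grown in RPMI-1640/MEM with 10% FCS, penicillin/streptomycin, 37 °C, 5% CO2. Seeded in 96-well plates, allowed to adhere overnight, then exposed 48 h to analogs in DMSO (vehicle <0.2% in controls). TCA-fixed, stained with 0.4% SRB in 1% acetic acid, dye solubilized in 10 mM Tris base, OD 570 nm (ref 620 nm). Mean ± SD of three experiments run in triplicate.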
# [2] = system: MCF7; assay: Growth inhibition of human MCF7 cells at 50 uM after 48 hrs by sulpharhodamine B assay; settings: MCF7, 48 h, read-out: GI
# Method in brief: (§2)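 This is the SRB protein-stain assay on adherent cells in RPMI-1640/MEM with 10% FCS. Each compound in DMSO (vehicle <0.2%) was applied at a single fixed concentration for 48 h. Cells were fixed with TCA and stained with SRB, and the dye was solubilised in Tris and read at 570/620 nm. Percent growth inhibition is relative to vehicle-treated controls, reported as mean ± SD of three experiments run in triplicate.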
# [3] = system: PC-3; assay: Growth inhibition of human PC3 cells at 50 uM after 48 hrs by sulpharhodamine B assay; settings: PC-3, 48 h, read-out: GI; method in brief: as §1
# [4] = system: OVCAR-5; assay: Growth inhibition of human OVCAR5 cells at 50 uM after 48 hrs by sulpharhodamine B assay; settings: OVCAR-5, 48 h, read-out: GI; method in brief: as §2
# [5] = system: A549; assay: Growth inhibition of human A549 cells at 50 uM after 48 hrs by sulpharhodamine B assay; settings: A549, 48 h, read-out: GI; method in brief: as §2
# [6] = system: HeLa; assay: Growth inhibition of human HeLa cells at 50 uM after 48 hrs by sulpharhodamine B assay; settings: read-out: GI; method in brief: as §2
# [7] = system: IMR-32; assay: Growth inhibition of human IMR32 cells at 50 uM after 48 hrs by sulpharhodamine B assay; settings: IMR-32, 48 h, read-out: GI; method in brief: as §2
# [8] = system: MCF7; assay: Growth inhibition of human MCF7 cells at 30 uM after 48 hrs by sulpharhodamine B assay; settings: MCF7, 48 h, read-out: GI; method in brief: as §2
# [9] = system: HeLa; assay: Growth inhibition of human HeLa cells at 30 uM after 48 hrs by sulpharhodamine B assay; settings: read-out: GI; method in brief: as §2
# [10] = system: OVCAR-5; assay: Growth inhibition of human OVCAR5 cells at 30 uM after 48 hrs by sulpharhodamine B assay; settings: OVCAR-5, 48 h, read-out: GI; method in brief: as §2
# [11] = system: PC-3; assay: Growth inhibition of human PC3 cells at 30 uM after 48 hrs by sulpharhodamine B assay; settings: PC-3, 48 h, read-out: GI; method in brief: as §1
# [12] = system: IMR-32; assay: Growth inhibition of human IMR32 cells at 30 uM after 48 hrs by sulpharhodamine B assay; settings: IMR-32, 48 h, read-out: GI; method in brief: as §2
# [13] = system: A549; assay: Growth inhibition of human A549 cells at 30 uM after 48 hrs by sulpharhodamine B assay; settings: A549, 48 h, read-out: GI; method in brief: as §2
# [14] = system: HEp-2; assay: Growth inhibition of human Hep2 cells at 50 uM after 48 hrs by sulpharhodamine B assay; settings: HEp-2, 48 h, read-out: GI; method in brief: as §2
# [15] = system: HEp-2; assay: Growth inhibition of human Hep2 cells at 30 uM after 48 hrs by sulpharhodamine B assay; settings: HEp-2, 48 h, read-out: GI; method in brief: as §2
# [16] = system: THP-1; assay: Growth inhibition of human THP1 cells at 30 uM after 48 hrs by sulpharhodamine B assay; settings: THP-1, 48 h, read-out: GI; method in brief: as §1
SMILES,inhibition of growth at 50 µM [1] [%],inhibition of growth at 50 µM [2] [%],inhibition of growth at 50 µM [3] [%],inhibition of growth at 50 µM [4] [%],inhibition of growth at 50 µM [5] [%],inhibition of growth at 50 µM [6] [%],inhibition of growth at 50 µM [7] [%],inhibition of growth at 30 µM [8] [%],inhibition of growth at 30 µM [9] [%],inhibition of growth at 30 µM [10] [%],inhibition of growth at 30 µM [11] [%],inhibition of growth at 30 µM [12] [%],inhibition of growth at 30 µM [13] [%],inhibition of growth at 50 µM [14] [%],inhibition of growth at 30 µM [15] [%],inhibition of growth at 30 µM [16] [%]
COc1ccc(/C=C/[C@@](C)(/C=C/c2ccc(O)cc2)CCC=C(C)C)cc1C=O,45,36,34,33,32,31,35,,,,,,,,,
CC[C@](C)(CCCC(C)C)CCc1ccc(O)cc1,58,46,40,43,49,42,53,,,,,,,,,
COc1ccc(/C=C/[C@@](C)(/C=C/c2ccc(O)cc2)CCC=C(C)C)cc1CO,58,42,39,38,41,36,34,,,,,,,,,
CC(C)=CCCC(C)(/C=C/c1ccc(O)cc1)/C=C/c1ccc(O)cc1,66,31,32,33,33,32,30,,,,,,,,,
CC(C)=CCC[C@](C)(/C=C/c1ccc(O)cc1)/C=C/c1ccc(F)cc1,60,28,33,29,31,43,37,,,,,,,,,
C=C[C@@](C)(/C=C/c1ccc(OC)cc1)CCC=C(C)C,45,18,44,37,12,43,30,37,28,29,31,23,34,40,22,29
CCCOc1ccc(/C=C/[C@@](C)(/C=C/c2ccc(O)cc2)CCC=C(C)C)cc1Cl,20,47,7,12,5,4,8,,,,,,,,,
CC[C@](C)(CCCC(C)C)CCc1ccc(O)c(I)c1,58,40,8,11,12,43,21,,,,,,,,,
C=C[C@@](C)(/C=C/c1ccc(OC(=O)CCC)cc1)CCC=C(C)C,54,20,38,41,50,36,54,,,,,,,,,
C=C[C@@](C)(/C=C/c1ccc(OC(=O)CCCCCCCCC)cc1)CCC=C(C)C,52,10,50,42,48,50,52,12,24,29,27,22,33,30,16,39
COc1ccc(/C=C/C(C)(/C=C/c2ccc(OC)cc2)CCC=C(C)C)cc1,62,13,29,25,15,11,27,,,,,,,,,
C=C[C@@](C)(/C=C/c1ccc(O)cc1)CCC1OC1(C)C (stereo not given in full),52,33,46,12,44,32,59,,,,,,,,,
C=C[C@@](C)(/C=C/c1ccc(O)c([N+](=O)[O-])c1)CCC=C(C)C,55,49,52,55,52,49,50,,,,,,,,,
C=C[C@@](C)(/C=C/c1ccc(O)cc1)CC/C=C(/C)C=O,54,12,51,22,35,40,53,,,,,,,,,
C=C[C@@](C)(/C=C/c1ccc(OC(=O)CCCC)cc1)CCC=C(C)C,15,25,42,3,38,23,21,,,,,,,,,
C=C[C@@](C)(/C=C/c1ccc(OC(=O)CCCCC)cc1)CCC=C(C)C,54,18,28,13,58,50,19,,,,,,,,,
CC(C)=CCC[C@@](C)(/C=C/c1ccc(N)cc1)/C=C/c1ccc(O)cc1,51,48,59,16,57,27,28,28,5,8,15,14,33,46,32,32
C=C[C@@](C)(/C=C/c1ccc(O)c(N)c1)CCC=C(C)C,48,17,28,33,41,48,39,,,,,,,,,
COc1ccccc1/C=C/[C@@](C)(/C=C/c1ccc(O)cc1)CCC=C(C)C,62,42,46,38,10,50,68,,,,,,,,,
COc1ccc(/C=C/[C@@](C)(/C=C/c2ccc(O)cc2)CCC=C(C)C)cc1,52,55,50,20,40,20,6,,,,,,,,,
CC[C@](C)(CCCC(C)C)CCc1cc(Br)c(O)c(Br)c1,51,42,50,8,40,42,21,,,,,,,,,
C=C[C@@](C)(/C=C/c1ccc(OC(=O)CCCCCCC)cc1)CCC=C(C)C,62,12,22,42,15,53,51,,,,,,,,,
C=C[C@@](C)(/C=C/c1ccc(OC(=O)CC)cc1)CCC=C(C)C,60,23,54,52,42,48,63,,,,,,,,,
C=C[C@@](C)(/C=C/c1ccc(OC(=O)CCCCCCCCCCCCCCC)cc1)CCC=C(C)C,62,24,62,64,61,51,54,,,,,,,,,
